Columns and labels:
HSC-2 = assay: Cytotoxicity against human HSC2 cells after 48 hrs by MTT assay; assay type: functional; conditions: HSC-2, 48 h
How it was run: (§1)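 Adherent cells seeded 5 × 10^3/well and grown 48 h, then medium replaced with fresh medium holding test compound (DMSO stock 20 mM; top well 100 μM, serial 2-fold dilutions, triplicate wells). After a further 48 h, cells were washed with PBS lacking Ca/Mg and given 0.2 mg/mL MTT for 4 h. Lysis was in DMSO and A540 was read. CC50 came from the dose–response curve.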

HL-60 = assay: Cytotoxicity against human HL60 cells after 48 hrs by trypan blue exclusion assay; conditions: HL-60, 48 h
[1] = Cytotoxicity against human HPC cells after 48 hrs by MTT assay; assay type: cell-based; how it was run: as §1
HSC-4 = assay: Cytotoxicity against human HSC4 cells after 48 hrs by MTT assay; assay type: functional; conditions: HSC-4, 48 h; how it was run: as §1
[2] = Cytotoxicity against human HGF cells after 48 hrs by MTT assay; assay type: cell-based; how it was run: as §1
HSC-3 = assay: Cytotoxicity against human HSC3 cells after 48 hrs by MTT assay; assay type: functional; conditions: HSC-3, 48 h; how it was run: as §1
[3] = Cytotoxicity against human HPLF cells after 48 hrs by MTT assay; assay type: cell-based; how it was run: as §1

Row | Structure (SMILES) | CC50 (HSC-2) [µM] | CC50 (HL-60) [µM] | CC50 at 48 h [1] [µM] | CC50 (HSC-4) [µM] | CC50 at 48 h [2] [µM] | CC50 (HSC-3) [µM] | CC50 at 48 h [3] [µM]
1 | O=C1O[C@@H]2O[C@@H]3COC(=O)c4cc(O)c(O)c(O)c4-c4c(cc(O)c(O)c4O)C(=O)O[C@H]3[C@H](OC(=O)c3cc(O)c(O)c(O)c3)[C@H]2OC(=O)c2cc(O)c(O)c(O)c2Oc2cc(cc(O)c2O)C(=O)O[C@@H]2O[C@H](CO)[C@@H](O)[C@H](OC(=O)c3cc(O)c(O)c(O)c3)[C@H]2OC(=O)c2cc(O)c(O)c(O)c2Oc2c(O)cc1cc2O | 20.2 | 62 | 80.3 | 26.6 | > 100 | 20.8 | > 100
2 | O=C1O[C@@H]2O[C@@H]3COC(=O)c4cc(O)c(O)c(O)c4-c4c(cc(O)c(O)c4O)C(=O)O[C@H]3[C@H](OC(=O)c3cc(O)c(O)c(O)c3)[C@H]2OC(=O)c2cc(O)c(O)c(O)c2Oc2cc(cc(O)c2O)C(=O)O[C@@H]2O[C@@H]3COC(=O)c4cc(O)c(O)c(O)c4-c4c(cc(O)c(O)c4O)C(=O)O[C@H]3[C@H](OC(=O)c3cc(O)c(O)c(O)c3)[C@H]2OC(=O)c2cc(O)c(O)c(O)c2Oc2c(O)cc1cc2O | 19.9 | 54.2 | 84.3 | 28.7 | 95 | 24.3 | > 100
3 | O=C1O[C@@H]2O[C@@H]3COC(=O)c4cc(O)c(O)c(O)c4-c4c(cc(O)c(O)c4O)C(=O)O[C@H]3[C@H](OC(=O)c3cc(O)c(O)c(O)c3)[C@H]2OC(=O)c2cc(O)c(O)c(O)c2Oc2c(O)cc(cc2O)C(=O)O[C@@H]2O[C@H](CO)[C@@H](O)[C@H](OC(=O)c3cc(O)c(O)c(O)c3)[C@H]2OC(=O)c2cc(O)c(O)c(O)c2Oc2cc1cc(O)c2O | 18.5 | 70.8 | 81 | 24.5 | > 100 | 21.9 | > 100
4 | O=C1O[C@@H]2O[C@@H]3COC(=O)c4cc(O)c(O)c(O)c4-c4c(cc(O)c(O)c4O)C(=O)O[C@H]3[C@H](OC(=O)c3cc(O)c(O)c(O)c3)[C@H]2OC(=O)c2cc(O)c(O)c(O)c2Oc2c(O)cc(cc2O)C(=O)O[C@@H]2O[C@@H]3COC(=O)c4cc(O)c(O)c(O)c4-c4c(cc(O)c(O)c4O)C(=O)O[C@H]3[C@H](OC(=O)c3cc(O)c(O)c(O)c3)[C@H]2OC(=O)c2cc(O)c(O)c(O)c2Oc2c(O)cc1cc2O | 23 | 55.9 | 88.3 | 43 | 93.6 | 47.8 | > 100
5 | O=C1O[C@@H]2O[C@@H]3COC(=O)c4cc(O)c(O)c(O)c4-c4c(cc(O)c(O)c4O)C(=O)O[C@H]3[C@H](OC(=O)c3cc(O)c(O)c(O)c3)[C@H]2OC(=O)c2cc(O)c(O)c(O)c2Oc2cc(cc(O)c2O)C(=O)O[C@@H]2O[C@@H]3COC(=O)c4cc(O)c(O)c(O)c4-c4c(cc(O)c(O)c4O)C(=O)O[C@H]3[C@H](OC(=O)c3cc(O)c(O)c(O)c3)[C@H]2OC(=O)c2cc(O)c(O)c(O)c2Oc2cc(cc(O)c2O)C(=O)O[C@@H]2O[C@@H]3COC(=O)c4cc(O)c(O)c(O)c4-c4c(cc(O)c(O)c4O)C(=O)O[C@H]3[C@H](OC(=O)c3cc(O)c(O)c(O)c3)[C@H]2OC(=O)c2cc(O)c(O)c(O)c2Oc2c(O)cc1cc2O | 22.3 | 30.5 | 90.7 | 42.9 | 96.6 | 34.2 | > 100
